Experimental data reported in ChEMBL document CHEMBL1275331, “Discovery of a novel 5-HT(3) antagonist/5-HT(1A) agonist 3-amino-5,6,7,8-tetrahydro-2-{4-[4-(quinolin-2-yl)piperazin-1-yl]butyl}quinazolin-4(3H)-one (TZB-30878) as an orally bioavailable agent for irritable bowel syndrome” (J Med Chem, 2010).

Tests used:
[1] = biological target: T1, 5-hydroxytryptamine receptor 3A (Homo sapiens, UniProt P46098); assay: Displacement of [3H]BRL-43694 from human 5HT3 receptor expressed in HEK293 cells by liquid scintillation counting; type: cell-based
T1 sequence (P46098 whole entry): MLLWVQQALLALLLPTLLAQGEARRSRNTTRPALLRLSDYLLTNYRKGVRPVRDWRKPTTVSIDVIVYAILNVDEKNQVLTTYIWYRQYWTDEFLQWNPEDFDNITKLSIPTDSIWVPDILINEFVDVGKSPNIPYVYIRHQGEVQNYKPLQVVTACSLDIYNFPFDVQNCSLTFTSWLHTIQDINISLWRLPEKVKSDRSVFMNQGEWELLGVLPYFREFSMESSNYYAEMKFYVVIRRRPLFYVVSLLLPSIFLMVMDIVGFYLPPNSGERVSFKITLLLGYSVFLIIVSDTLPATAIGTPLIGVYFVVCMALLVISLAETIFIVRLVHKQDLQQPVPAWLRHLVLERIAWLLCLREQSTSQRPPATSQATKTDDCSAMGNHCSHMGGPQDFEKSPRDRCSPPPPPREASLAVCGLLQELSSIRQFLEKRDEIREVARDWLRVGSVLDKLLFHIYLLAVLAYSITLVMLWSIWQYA
Outline: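 HEK-293 membranes expressing human 5-HT3 were incubated with 0.5 nmol/L [3H]BRL-43694 (final) for 60 min at 25 °C. Buffer: 50 mM Tris-HCl, 5 mM MgCl2, 1 mM EDTA, pH 7.5. Compound came from 270 μmol/L DMSO stock, diluted in buffer. Filtration was through GF/B presoaked in 0.5% polyethyleneimine, with two cold Tris washes. Run in duplicate or triplicate; percent inhibition calculated.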

[2] = Drug level in Sprague-Dawley rat blood at 3 mg/kg, po after 2 hrs by HPLC analysis; type: ADME, organism-based; parameters: dose 3 mg/kg, route oral; settings: whole blood, read-out: Drug uptake
Outline: (§1)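 Total compound concentration was measured in brain and blood at 2, 4 and 8 h after a single oral 3 mg/kg dose. Brain/blood ratio was also derived. Values are mean ± SD of three rats.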

[3] = Drug level in Sprague-Dawley rat blood at 3 mg/kg, po after 4 hrs by HPLC analysis; type: ADME, organism-based; parameters: dose 3 mg/kg, route oral; settings: whole blood, read-out: Drug uptake; outline: as §1
[4] = Ratio of drug level in brain to blood in Sprague-Dawley rat at 3 mg/kg, po after 4 hrs; type: ADME, organism-based; parameters: dose 3 mg/kg, route oral
Outline: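 Rats dosed 3 mg/kg orally; total compound levels measured in brain and blood at 2, 4 and 8 h, brain/blood ratio derived. Mean ± SD of three rats.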

[5] = Drug level in Sprague-Dawley rat brain at 3 mg/kg, po after 8 hrs by HPLC analysis; type: ADME, organism-based; parameters: dose 3 mg/kg, route oral; settings: read-out: Drug uptake; outline: as §1
[6] = biological target: Beta-1 adrenergic receptor (Homo sapiens, UniProt P08588); assay: Displacement of [3H](-)CGP12177 from human recombinant beta-1 adrenergic receptor
Sequence of Beta-1 adrenergic receptor (P08588 whole entry): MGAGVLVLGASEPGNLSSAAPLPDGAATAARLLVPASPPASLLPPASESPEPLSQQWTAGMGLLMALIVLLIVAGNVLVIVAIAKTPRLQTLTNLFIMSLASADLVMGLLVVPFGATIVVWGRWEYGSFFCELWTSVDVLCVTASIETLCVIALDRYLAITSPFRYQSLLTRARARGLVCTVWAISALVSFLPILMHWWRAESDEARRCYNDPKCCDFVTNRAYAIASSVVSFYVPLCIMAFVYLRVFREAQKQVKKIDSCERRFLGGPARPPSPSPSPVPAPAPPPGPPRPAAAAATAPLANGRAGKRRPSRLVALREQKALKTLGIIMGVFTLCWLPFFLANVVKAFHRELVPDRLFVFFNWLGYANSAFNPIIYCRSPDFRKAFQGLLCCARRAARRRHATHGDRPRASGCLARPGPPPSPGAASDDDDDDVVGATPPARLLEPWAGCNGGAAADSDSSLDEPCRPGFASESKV

For `Nn1c(CCCCN2CCN(c3ccc4ccccc4n3)CC2)nc2c(c1=O)CCCC2`, which IC50 [1] is on record?
Its IC50 is 8.9 nM.

What about the concentration at 2 h [2] of the same compound?
Its concentration at 2 h is 66.5 nM.

And the concentration at 4 h [3]?
Its concentration at 4 h is 16.8 nM.

And the Kp at 4 h [4]?
The Kp at 4 h was 4.4.

And the concentration at 8 h [5]?
The concentration at 8 h was 56.4 nM.

And the IC50 [6]?
Its IC50 is over 1000 nM.
